This passage reports IC50 and Activity results from ChEMBL document CHEMBL4622928, “Discovery of 5-(4-methylpiperazin-1-yl)-2-nitroaniline derivatives as a new class of SIRT6 inhibitors” (Bioorg Med Chem Lett, 2020).

For series [1], the target named is Histone deacetylase 5 (Homo sapiens, UniProt Q9UQL6). The series can be described thus: Inhibition of HDAC5 (unknown origin). In outline:
(§1)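 Each deacetylase was run in a Fluor de Lys (FDL) fluorogenic deacetylation assay as a selectivity screen, with compound tested at concentrations up to 200 μM. IC50 was estimated from the dose-response.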

Series [2] deals with Histone deacetylase 9 (Homo sapiens, UniProt Q9UKV0). The series can be described thus: Inhibition of HDAC9 (unknown origin). The gist of the method: as §1
Chain of Histone deacetylase 9 (Q9UKV0 whole entry): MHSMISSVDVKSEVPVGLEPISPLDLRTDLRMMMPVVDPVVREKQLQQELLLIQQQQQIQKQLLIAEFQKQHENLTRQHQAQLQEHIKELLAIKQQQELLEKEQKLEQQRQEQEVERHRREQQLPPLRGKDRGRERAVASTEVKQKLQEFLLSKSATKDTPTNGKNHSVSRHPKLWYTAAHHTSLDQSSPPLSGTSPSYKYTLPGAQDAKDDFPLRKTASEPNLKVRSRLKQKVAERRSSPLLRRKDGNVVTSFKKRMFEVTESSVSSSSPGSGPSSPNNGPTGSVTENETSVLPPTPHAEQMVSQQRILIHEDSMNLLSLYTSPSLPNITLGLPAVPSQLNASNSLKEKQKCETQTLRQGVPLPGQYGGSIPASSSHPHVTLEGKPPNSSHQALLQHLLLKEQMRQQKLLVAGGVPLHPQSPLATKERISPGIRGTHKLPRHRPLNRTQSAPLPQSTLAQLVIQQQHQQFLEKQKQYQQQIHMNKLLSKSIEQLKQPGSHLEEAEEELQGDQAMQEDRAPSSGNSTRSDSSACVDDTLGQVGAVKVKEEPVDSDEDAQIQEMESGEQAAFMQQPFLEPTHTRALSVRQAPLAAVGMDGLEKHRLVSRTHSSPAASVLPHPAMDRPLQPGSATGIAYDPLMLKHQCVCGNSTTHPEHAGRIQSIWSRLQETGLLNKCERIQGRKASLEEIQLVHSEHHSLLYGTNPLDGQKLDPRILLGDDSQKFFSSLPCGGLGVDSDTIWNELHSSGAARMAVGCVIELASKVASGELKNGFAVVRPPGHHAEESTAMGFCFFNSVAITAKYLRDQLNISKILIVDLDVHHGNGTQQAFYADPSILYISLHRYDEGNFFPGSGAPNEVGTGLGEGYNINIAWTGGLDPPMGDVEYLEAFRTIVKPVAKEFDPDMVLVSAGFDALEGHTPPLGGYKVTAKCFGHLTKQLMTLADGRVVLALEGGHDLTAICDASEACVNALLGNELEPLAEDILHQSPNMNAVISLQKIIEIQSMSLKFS
The target in series [3] is T1, NAD-dependent protein deacetylase sirtuin-2 (Homo sapiens, UniProt Q8IXJ6).
T1 sequence (Q8IXJ6 whole entry): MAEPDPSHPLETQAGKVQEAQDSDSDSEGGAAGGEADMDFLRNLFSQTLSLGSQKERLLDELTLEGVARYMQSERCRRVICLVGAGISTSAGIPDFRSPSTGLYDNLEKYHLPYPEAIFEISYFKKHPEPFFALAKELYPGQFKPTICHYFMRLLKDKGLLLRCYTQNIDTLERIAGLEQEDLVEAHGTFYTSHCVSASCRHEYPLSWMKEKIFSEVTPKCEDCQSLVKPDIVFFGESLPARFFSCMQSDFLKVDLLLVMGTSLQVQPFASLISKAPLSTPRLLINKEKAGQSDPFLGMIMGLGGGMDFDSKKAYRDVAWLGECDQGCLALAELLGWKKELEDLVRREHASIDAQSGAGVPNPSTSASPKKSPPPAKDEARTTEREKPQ
As to the kind of experiment: Inhibition of SIRT2 (unknown origin). The gist of the method:
as §1

In series [4] the test system is BXPC-3. As to the kind of experiment: Upregulation of GLUT1 expression in human BxPC3 cells measured after 72 hrs by Western blot analysis. Type of series: functional, cell-based. The gist of the method:
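BxPC-3 cells were exposed to 1.25, 2.5, 5 and 10 μM compound for 72 h. GLUT1 protein was then detected by western blot, with α-tubulin as loading control.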
A general note: A western blot detects proteins with antibodies after separation by electrophoresis.

Series [5] can be described thus: Toxicity in mouse assessed as change in blood glucose level. In outline:
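Normal (non-diabetic) mice were dosed, and blood glucose and body weight were tracked over the study.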

Series [6] concerns the target T2, Histone deacetylase 7 (Homo sapiens, UniProt Q8WUI4).
T2 sequence (Q8WUI4 whole entry): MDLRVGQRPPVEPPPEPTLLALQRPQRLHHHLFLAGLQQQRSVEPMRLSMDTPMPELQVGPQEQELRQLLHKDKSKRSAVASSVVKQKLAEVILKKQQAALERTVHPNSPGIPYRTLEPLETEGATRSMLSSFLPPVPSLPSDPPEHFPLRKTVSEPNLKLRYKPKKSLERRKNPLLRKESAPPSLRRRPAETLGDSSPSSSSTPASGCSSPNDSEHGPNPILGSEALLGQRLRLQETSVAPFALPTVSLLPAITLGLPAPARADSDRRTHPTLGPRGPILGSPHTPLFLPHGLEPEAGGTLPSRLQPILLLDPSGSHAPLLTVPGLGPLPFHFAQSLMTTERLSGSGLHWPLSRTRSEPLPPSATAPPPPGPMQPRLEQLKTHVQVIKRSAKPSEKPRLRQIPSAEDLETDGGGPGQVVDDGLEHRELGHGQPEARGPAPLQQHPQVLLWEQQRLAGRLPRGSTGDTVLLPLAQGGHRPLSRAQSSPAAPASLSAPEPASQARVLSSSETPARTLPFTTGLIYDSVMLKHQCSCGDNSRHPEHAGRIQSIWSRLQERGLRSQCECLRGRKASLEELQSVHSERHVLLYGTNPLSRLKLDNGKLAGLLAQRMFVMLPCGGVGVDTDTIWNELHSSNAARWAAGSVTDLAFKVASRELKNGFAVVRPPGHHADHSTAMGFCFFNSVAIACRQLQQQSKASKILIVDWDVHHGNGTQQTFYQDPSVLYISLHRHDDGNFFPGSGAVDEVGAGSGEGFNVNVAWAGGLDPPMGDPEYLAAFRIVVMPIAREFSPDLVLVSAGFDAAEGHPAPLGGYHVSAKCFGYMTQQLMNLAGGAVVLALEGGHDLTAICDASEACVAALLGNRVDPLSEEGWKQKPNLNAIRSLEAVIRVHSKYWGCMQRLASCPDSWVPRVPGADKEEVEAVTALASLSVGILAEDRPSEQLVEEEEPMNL
The series can be described thus: Inhibition of HDAC7 (unknown origin). In outline: as §1

Series [7] addresses Histone deacetylase 1 (Homo sapiens, UniProt Q13547). As to the kind of experiment: Inhibition of HDAC1 (unknown origin). In outline:
as §1

Series [8] concerns the target T3, Protein deacetylase HDAC6 (Homo sapiens, UniProt Q9UBN7).
T3 sequence (Q9UBN7 whole entry): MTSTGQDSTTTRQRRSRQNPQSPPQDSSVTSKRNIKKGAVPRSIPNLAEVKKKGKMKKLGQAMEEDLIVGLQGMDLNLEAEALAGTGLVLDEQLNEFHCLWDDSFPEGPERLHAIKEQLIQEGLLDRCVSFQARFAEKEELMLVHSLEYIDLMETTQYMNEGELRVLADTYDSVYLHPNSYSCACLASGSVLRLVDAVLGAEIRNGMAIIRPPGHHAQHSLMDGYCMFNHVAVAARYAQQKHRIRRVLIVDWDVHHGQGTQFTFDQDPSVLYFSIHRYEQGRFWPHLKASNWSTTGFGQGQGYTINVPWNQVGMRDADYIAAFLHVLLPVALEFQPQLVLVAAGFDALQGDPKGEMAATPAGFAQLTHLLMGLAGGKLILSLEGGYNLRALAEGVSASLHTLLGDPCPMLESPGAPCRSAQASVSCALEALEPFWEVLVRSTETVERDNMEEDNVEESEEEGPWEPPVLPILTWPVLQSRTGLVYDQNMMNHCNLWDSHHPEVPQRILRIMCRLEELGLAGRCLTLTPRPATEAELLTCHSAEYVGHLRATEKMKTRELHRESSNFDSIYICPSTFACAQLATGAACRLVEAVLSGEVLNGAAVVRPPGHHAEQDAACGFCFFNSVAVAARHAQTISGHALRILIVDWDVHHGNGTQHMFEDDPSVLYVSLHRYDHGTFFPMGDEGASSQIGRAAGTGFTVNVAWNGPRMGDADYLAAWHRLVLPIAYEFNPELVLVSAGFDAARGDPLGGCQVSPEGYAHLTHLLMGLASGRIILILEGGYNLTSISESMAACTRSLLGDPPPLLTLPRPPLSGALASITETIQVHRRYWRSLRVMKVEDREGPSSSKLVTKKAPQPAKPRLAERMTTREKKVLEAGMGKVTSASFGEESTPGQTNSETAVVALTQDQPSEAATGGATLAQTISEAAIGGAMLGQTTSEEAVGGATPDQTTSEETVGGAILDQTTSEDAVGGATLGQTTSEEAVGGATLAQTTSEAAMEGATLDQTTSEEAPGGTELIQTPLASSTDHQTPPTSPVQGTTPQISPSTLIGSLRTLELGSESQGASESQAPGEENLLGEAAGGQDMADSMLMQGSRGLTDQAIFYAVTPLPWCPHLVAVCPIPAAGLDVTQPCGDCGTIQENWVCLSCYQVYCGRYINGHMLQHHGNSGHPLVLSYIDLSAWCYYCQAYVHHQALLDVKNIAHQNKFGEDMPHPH
As to the kind of experiment: Inhibition of HDAC6 (unknown origin). In outline:
as §1

As a reminder, the IC50 is the concentration that gives 50% inhibition.

Some results are limits rather than exact numbers.

Chain of Histone deacetylase 1 (Q13547 whole entry): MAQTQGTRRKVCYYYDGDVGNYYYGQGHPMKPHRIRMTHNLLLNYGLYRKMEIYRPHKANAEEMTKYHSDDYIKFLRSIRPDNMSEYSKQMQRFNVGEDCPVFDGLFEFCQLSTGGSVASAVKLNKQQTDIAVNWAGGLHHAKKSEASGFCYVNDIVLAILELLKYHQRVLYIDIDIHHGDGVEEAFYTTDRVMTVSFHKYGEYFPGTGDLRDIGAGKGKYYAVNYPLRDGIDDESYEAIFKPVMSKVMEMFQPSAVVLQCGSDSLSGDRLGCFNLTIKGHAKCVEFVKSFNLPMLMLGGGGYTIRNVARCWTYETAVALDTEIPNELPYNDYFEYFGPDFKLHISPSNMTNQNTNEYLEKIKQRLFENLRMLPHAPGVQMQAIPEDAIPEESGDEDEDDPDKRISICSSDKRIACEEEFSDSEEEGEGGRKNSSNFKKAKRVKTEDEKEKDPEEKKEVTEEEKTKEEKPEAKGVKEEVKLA
Chain of Histone deacetylase 5 (Q9UQL6 whole entry): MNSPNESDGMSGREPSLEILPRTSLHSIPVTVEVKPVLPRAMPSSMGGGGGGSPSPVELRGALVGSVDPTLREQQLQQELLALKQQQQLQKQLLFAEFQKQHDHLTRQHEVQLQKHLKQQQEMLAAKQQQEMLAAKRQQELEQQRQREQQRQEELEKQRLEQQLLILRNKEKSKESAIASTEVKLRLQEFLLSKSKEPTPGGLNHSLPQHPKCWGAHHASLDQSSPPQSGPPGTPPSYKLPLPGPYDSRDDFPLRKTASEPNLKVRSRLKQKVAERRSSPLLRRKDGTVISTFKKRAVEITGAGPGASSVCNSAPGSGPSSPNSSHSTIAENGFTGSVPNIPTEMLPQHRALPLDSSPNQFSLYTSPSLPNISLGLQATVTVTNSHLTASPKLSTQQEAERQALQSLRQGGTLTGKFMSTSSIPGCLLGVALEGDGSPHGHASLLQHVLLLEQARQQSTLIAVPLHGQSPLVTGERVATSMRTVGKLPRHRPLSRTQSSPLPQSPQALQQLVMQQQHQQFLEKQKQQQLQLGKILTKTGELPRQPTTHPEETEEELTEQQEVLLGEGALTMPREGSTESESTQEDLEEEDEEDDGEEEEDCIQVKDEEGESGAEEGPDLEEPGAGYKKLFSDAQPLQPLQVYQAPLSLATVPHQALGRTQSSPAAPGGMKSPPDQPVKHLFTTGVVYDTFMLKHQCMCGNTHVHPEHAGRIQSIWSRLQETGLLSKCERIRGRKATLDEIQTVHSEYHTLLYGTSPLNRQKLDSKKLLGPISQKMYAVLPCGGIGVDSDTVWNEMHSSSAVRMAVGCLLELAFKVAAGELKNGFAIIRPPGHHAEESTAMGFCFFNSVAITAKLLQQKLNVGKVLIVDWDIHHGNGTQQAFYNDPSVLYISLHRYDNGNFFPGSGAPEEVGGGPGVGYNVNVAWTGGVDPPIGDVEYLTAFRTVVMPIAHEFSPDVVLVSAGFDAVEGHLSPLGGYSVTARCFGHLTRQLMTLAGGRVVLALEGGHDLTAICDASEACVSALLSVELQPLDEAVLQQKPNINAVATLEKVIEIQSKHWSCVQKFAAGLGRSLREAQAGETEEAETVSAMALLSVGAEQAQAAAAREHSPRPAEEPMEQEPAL

With `CN1CCN(c2ccc([N+](=O)[O-])c(N)c2)CC1`, the IC50 in series [1], in series [2], in series [3], in series [6], in series [7] and in series [8] was over 200 µM throughout. The Activity entry in series [4] is “Dose-dependent effect”; in series [5], “Non-Toxic”.
